Experimental findings from ChEMBL document CHEMBL4414579, “Natural Hydroxamate-Containing Siderophore Acremonpeptides A-D and an Aluminum Complex of Acremonpeptide D from the Marine-Derived Acremonium persicinum SCSIO 115” (J Nat Prod, 2019) are described below.

What all share (type): functional, organism-based
For one test, the system named is Acinetobacter baumannii. Description: Antibacterial activity against Acinetobacter baumannii ATCC 19606 up to 100 ug/ml by CLSI based method. The settings on record: ATCC 19606 = CIP 70.34 = JCM 6841.
The subject of test [1] is Staphylococcus aureus. Put plainly: Antibacterial activity against methicillin resistant Staphylococcus aureus shhs-A1 up to 100 ug/ml by CLSI based method. Summed up:
(§1)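 Both strains were clinical isolates. They were screened within a panel of nine bacteria and two Candida albicans strains, at concentrations up to 100 μg/mL, by a previously reported method.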

The subject of test [2] is Escherichia coli. Description: Antibacterial activity against drug-resistant Escherichia coli E11 up to 100 ug/ml by CLSI based method. Summed up: as §1
The test system of test [3] is Human alphaherpesvirus 1. Description: Antiviral activity against HSV-1 infected in African green monkey Vero cells assessed as inhibition of GFP expression after 72 hrs by GFP-based fluorescence microscopic analysis. The settings on record: Human alphaherpesvirus 1, Vero. The gist of the method: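 Vero cells were infected at MOI 1.0 with recombinant HSV-1 carrying a GFP reporter. Cells were treated with compounds at 10 μM final or an equal amount of DMSO, with ganciclovir as positive control, and GFP was monitored by fluorescence microscopy. For EC50, infected cells were treated at several concentrations in triplicate, and viral load was measured by TCID50 at 72 h postinfection.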

Test [4] concerns Candida albicans. Description: Antifungal activity against Candida albicans ATCC 96901. Summed up:
(§2)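 Tested against the yeast by a previously reported antimicrobial method, at concentrations up to 100 μg/mL.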

Test [5] has as its system Bacillus thuringiensis. Description: Antibacterial activity against Bacillus thuringiensis W102 up to 100 ug/ml by CLSI based method.
Test [6] deals with Escherichia coli. Description: Antibacterial activity against Escherichia coli ATCC 25922 up to 100 ug/ml by CLSI based method.
For the next test, the system named is Klebsiella pneumoniae. Description: Antibacterial activity against Klebsiella pneumoniae ATCC 13883 up to 100 ug/ml by CLSI based method.
A further test relates to Enterococcus faecalis. Put plainly: Antibacterial activity against Enterococcus faecalis ATCC 29212 up to 100 ug/ml by CLSI based method.
Test [7] deals with Bacillus thuringiensis. Description: Antibacterial activity against Bacillus thuringiensis BT01 up to 100 ug/ml by CLSI based method.
Test [8] relates to Candida albicans. Description: Antifungal activity against Candida albicans CMCC(F) 98001. Summed up: as §2
In test [9] the test system is Staphylococcus aureus. Description: Antibacterial activity against Staphylococcus aureus ATCC 29213 up to 100 ug/ml by CLSI based method.
Test [10] deals with Human alphaherpesvirus 1. Description: Inhibition of UL42 gene transcription in HSV-1 infected in African green monkey Vero cells at 10 uM by qRT-PCR analysis. Summed up:
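Vero cells were infected with GFP-reporter HSV-1 at MOI 1.0, then exposed to compounds at 10 μM final or DMSO. Viral gene transcription was quantified by qRT-PCR, with ganciclovir as positive control and NTC as negative control.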

Molecules are shown by their SMILES. Calls of active or inactive are those of the source. No cut-off for these calls is given here. Square brackets hold non-standard residues; d marks the D form. Peptide text beside a SMILES is read from it. Orn(N5-OH,N5-Ac) = CC(=O)N(O)CCC[C@H](N)C(=O)O

`CC(=O)N(O)CCC[C@@H]1NC(=O)[C@H](CCCN(O)C(C)=O)NC(=O)[C@H](Cc2ccccc2)NC(=O)[C@H](CC(C)C)NC(=O)[C@H](Cc2c[nH]c3ccccc23)NC(=O)[C@H](CCCN(O)C(C)=O)NC1=O` (cyclo(F[Orn(N5-OH,N5-Ac)][Orn(N5-OH,N5-Ac)][Orn(N5-OH,N5-Ac)]WL)): the result in the test with Acinetobacter baumannii, with Staphylococcus aureus [1], in the test on Escherichia coli [2], with Candida albicans [4], with Bacillus thuringiensis [5] and with Escherichia coli [6] was inactive. Moreover, the result in the test on Klebsiella pneumoniae, in the test with Enterococcus faecalis, in the test with Bacillus thuringiensis [7], in the test on Candida albicans [8] and with Staphylococcus aureus [9] was inactive. In addition, the EC50 in the test on Human alphaherpesvirus 1 [3] was determined as 24 µM.

In the case of `CC(=O)N(O)CCC[C@@H]1NC(=O)[C@H](CCCN(O)C(C)=O)NC(=O)[C@H](CCCN(O)C(C)=O)NC(=O)[C@H](Cc2ccccc2)NC(=O)[C@H](CC(C)C)NC(=O)[C@H](C)NC1=O` (cyclo(ALF[Orn(N5-OH,N5-Ac)][Orn(N5-OH,N5-Ac)][Orn(N5-OH,N5-Ac)])), the outcome with Acinetobacter baumannii, in the test on Staphylococcus aureus [1], in the test with Escherichia coli [2], in the test with Candida albicans [4], with Bacillus thuringiensis [5] and in the test with Escherichia coli [6] was inactive. For the same compound, the result with Klebsiella pneumoniae, in the test on Enterococcus faecalis, with Bacillus thuringiensis [7], in the test on Candida albicans [8] and in the test on Staphylococcus aureus [9] was inactive. In the test on Human alphaherpesvirus 1 [3], the concentration giving a half-maximal response (EC50) amounted to 8.7 µM. Moreover, the inhibition entry in the test with Human alphaherpesvirus 1 [10] was “Active”.

In the case of `CC(=O)N(O)CCC[C@@H]1NC(=O)[C@H](CCCN(O)C(C)=O)NC(=O)[C@H](Cc2ccccc2)NC(=O)[C@H](CC(C)C)NC(=O)[C@H](Cc2ccccc2)NC(=O)[C@H](CCCN(O)C(C)=O)NC1=O` (cyclo(FLF[Orn(N5-OH,N5-Ac)][Orn(N5-OH,N5-Ac)][Orn(N5-OH,N5-Ac)])), the result in the test on Acinetobacter baumannii, in the test on Staphylococcus aureus [1], in the test on Escherichia coli [2], with Candida albicans [4], in the test with Bacillus thuringiensis [5] and in the test on Escherichia coli [6] was inactive. The result with Klebsiella pneumoniae, with Enterococcus faecalis, in the test on Bacillus thuringiensis [7], in the test with Candida albicans [8] and with Staphylococcus aureus [9] was inactive. In addition, the EC50 in the test with Human alphaherpesvirus 1 [3] is 27 µM.

Consider `Nc1nc2c(ncn2COC(CO)CO)c(=O)[nH]1` [GANCICLOVIR], for which, in the test on Human alphaherpesvirus 1 [3], the concentration giving a half-maximal response (EC50) was 0.025 µM. Also, in the test with Human alphaherpesvirus 1 [10], the inhibition entry was “Active”.

Regarding `CC(=O)N(O)CCC[C@@H]1NC(=O)[C@H](CCCN(O)C(C)=O)NC(=O)[C@H](CCCN(O)C(C)=O)NC(=O)[C@H](Cc2ccccc2)NC(=O)[C@H](CC(C)C)NC(=O)[C@H](CO)NC1=O` (cyclo(F[Orn(N5-OH,N5-Ac)][Orn(N5-OH,N5-Ac)][Orn(N5-OH,N5-Ac)]SL)), the result in the test with Acinetobacter baumannii, in the test on Staphylococcus aureus [1], with Escherichia coli [2], in the test on Candida albicans [4], with Bacillus thuringiensis [5] and in the test on Escherichia coli [6] was inactive. Moreover, the outcome in the test with Klebsiella pneumoniae, in the test with Enterococcus faecalis, in the test with Bacillus thuringiensis [7], in the test on Candida albicans [8] and in the test with Staphylococcus aureus [9] was inactive. For the same compound, in the test on Human alphaherpesvirus 1 [3], the EC50 worked out at 16 µM. Further, the inhibition entry in the test on Human alphaherpesvirus 1 [10] was “Active”.
